Measurements reported in ChEMBL document CHEMBL3860048 (J Med Chem, 2016).
Active and inactive are the calls of the source. No cut-off for these calls is given here. Where a SMILES comes first, the peptide text is derived from it. [ ]: non-standard residue; d: D form. Phe(4-Cl) = N[C@@H](Cc1ccc(Cl)cc1)C(=O)O; Phe(3-F) = N[C@@H](Cc1cccc(F)c1)C(=O)O; Phe(2-F) = N[C@@H](Cc1ccccc1F)C(=O)O; Arg(Me) = CNC(=N)NCCC[C@H](N)C(=O)O; Pip = O=C(O)[C@@H]1CCCCN1; NMeA = CN[C@@H](C)C(=O)O; Thz = O=C(O)[C@@H]1CSCN1; dNMeA = CN[C@H](C)C(=O)O; Aze = O=C(O)[C@@H]1CCN1; 2Abz = Nc1ccccc1C(=O)O; Aib = CC(C)(N)C(=O)O; azaGly = NNC(=O)O; βAla = NCCC(=O)O; Sar = CNCC(=O)O

Assays:
[1] = target: KiSS-1 receptor (Rattus norvegicus, UniProt Q924U1); assay: Agonist activity at rat KISS1R expressed in CHO/dhfr cells assessed as increase in intracellular Ca2+ levels measured for 180 secs by Fluo 3-AM dye based FLIPR assay; format: functional, cell-based
[2] = target: KiSS-1 receptor (Homo sapiens, UniProt Q969F8); assay: Agonist activity at human KISS1R expressed in CHO/dhfr cells assessed as increase in intracellular Ca2+ levels measured for 180 secs by Fluo 3-AM dye based FLIPR assay; format: functional, cell-based
How it was run: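 CHO cells expressing human KISS1R; FLIPR recording of ligand-induced [Ca2+]i rise over time. Maximum response taken and expressed as percent of the response to a maximal concentration of metastin(45-54). EC50 = concentration giving half-maximal mobilization, from nonlinear regression of smoothed data. Reported as ratio to the metastin(45-54) EC50.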

[3] = tested on: Rattus norvegicus; assay: Inhibition of testosterone levels in CD(SD) rat assessed as plasma testosterone level <0.04 ng/ml at 0.03 nmol/hr, sc administered continuously for 6 days through alzet osmotic pump measured after 6 days by radio-immunoassay; format: functional, organism-based

Chain of KiSS-1 receptor (Homo sapiens, UniProt Q969F8) (Q969F8 whole entry): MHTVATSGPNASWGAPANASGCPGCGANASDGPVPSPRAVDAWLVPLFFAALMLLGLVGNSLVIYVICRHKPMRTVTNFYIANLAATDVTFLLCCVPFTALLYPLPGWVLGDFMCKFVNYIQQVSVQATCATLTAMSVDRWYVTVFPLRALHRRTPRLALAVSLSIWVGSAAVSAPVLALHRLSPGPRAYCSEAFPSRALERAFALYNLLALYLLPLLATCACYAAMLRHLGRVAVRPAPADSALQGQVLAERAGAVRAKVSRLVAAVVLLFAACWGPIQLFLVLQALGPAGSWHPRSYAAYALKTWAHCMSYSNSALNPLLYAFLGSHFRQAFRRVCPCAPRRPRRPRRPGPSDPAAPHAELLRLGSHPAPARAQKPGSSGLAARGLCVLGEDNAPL
Chain of KiSS-1 receptor (Rattus norvegicus, UniProt Q924U1) (Q924U1 whole entry): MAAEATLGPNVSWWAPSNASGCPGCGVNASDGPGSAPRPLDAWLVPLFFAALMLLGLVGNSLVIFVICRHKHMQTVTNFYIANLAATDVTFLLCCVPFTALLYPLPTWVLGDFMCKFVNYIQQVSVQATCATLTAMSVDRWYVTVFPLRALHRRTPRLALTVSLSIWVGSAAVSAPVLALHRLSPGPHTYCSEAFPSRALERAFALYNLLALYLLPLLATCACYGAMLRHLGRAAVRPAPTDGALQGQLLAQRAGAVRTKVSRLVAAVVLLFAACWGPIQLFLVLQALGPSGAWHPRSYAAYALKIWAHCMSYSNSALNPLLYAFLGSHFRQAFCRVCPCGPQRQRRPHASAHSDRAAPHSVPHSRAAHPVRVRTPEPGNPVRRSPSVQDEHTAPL

Compound	EC50 [1]	EC50 [2]	inhibition [3]
CNC(=N)NCCC[C@H](NC(=O)[C@H](CC(C)C)NC(=O)NNC(=O)[C@H](Cc1ccccc1)NC(=O)[C@@H](NC(=O)[C@H](CC(N)=O)NC(=O)[C@@H](CC(C)C)NC(=O)[C@@H](Cc1ccc(O)cc1)NC(C)=O)[C@@H](C)O)C(=O)N[C@@H](Cc1c[nH]c2ccccc12)C(N)=O	12 nM	2 nM	Active
CNC(=N)NCCC[C@H](NC(=O)[C@H](CC(C)C)NC(=O)NNC(=O)[C@H](Cc1cccc(F)c1)NC(=O)[C@@H](NC(=O)[C@H](CC(N)=O)NC(=O)C(C)(C)NC(=O)[C@@H](Cc1ccc(O)cc1)NC(C)=O)[C@@H](C)O)C(=O)N[C@@H](Cc1c[nH]c2ccccc12)C(N)=O (Ac-[dY][Aib]NT[Phe(3-F)][azaGly]L[Arg(Me)]W-NH2)	7 nM	1.2 nM	
CNC(=N)NCCC[C@H](NC(=O)[C@H](CC(C)C)NC(=O)NNC(=O)[C@H](Cc1ccccc1)NC(=O)[C@@H](NC(=O)[C@H](CC(N)=O)NC(=O)c1ccccc1NC(=O)[C@@H](Cc1ccc(O)cc1)NC(C)=O)[C@@H](C)O)C(=O)N[C@@H](Cc1c[nH]c2ccccc12)C(N)=O (Ac-[dY][2Abz]NTF[azaGly]L[Arg(Me)]W-NH2)	47 nM	5.2 nM	
CNC(=N)NCCC[C@H](NC(=O)[C@H](CC(C)C)NC(=O)NNC(=O)[C@H](Cc1ccccc1)NC(=O)[C@@H](NC(=O)[C@H](CC(N)=O)NC(=O)[C@H](C)NC(=O)[C@@H](Cc1ccc(O)cc1)NC(C)=O)[C@@H](C)O)C(=O)N[C@@H](Cc1c[nH]c2ccccc12)C(N)=O	6 nM	1.2 nM	
CNC(=N)NCCC[C@H](NC(=O)[C@H](CC(C)C)NC(=O)NNC(=O)[C@H](Cc1ccccc1)NC(=O)[C@@H](NC(=O)[C@H](CC(N)=O)NC(=O)[C@H](CCCCN)NC(=O)[C@@H](Cc1ccc(O)cc1)NC(C)=O)[C@@H](C)O)C(=O)N[C@@H](Cc1c[nH]c2ccccc12)C(N)=O	6.8 nM	1.6 nM	Active
CNC(=N)NCCC[C@H](NC(=O)[C@H](CC(C)C)NC(=O)NNC(=O)[C@H](Cc1ccccc1)NC(=O)[C@@H](NC(=O)[C@H](CC(N)=O)NC(=O)[C@@H](C)N(C)C(=O)[C@@H](Cc1ccc(O)cc1)NC(C)=O)[C@@H](C)O)C(=O)N[C@@H](Cc1c[nH]c2ccccc12)C(N)=O (Ac-[dY][dNMeA]NTF[azaGly]L[Arg(Me)]W-NH2)	7.3 nM	1.8 nM	
CNC(=N)NCCC[C@H](NC(=O)[C@H](CC(C)C)NC(=O)NNC(=O)[C@H](Cc1ccccc1)NC(=O)[C@@H](NC(=O)[C@H](CC(N)=O)NC(=O)CN(C)C(=O)[C@@H](Cc1ccc(O)cc1)NC(C)=O)[C@@H](C)O)C(=O)N[C@@H](Cc1c[nH]c2ccccc12)C(N)=O (Ac-[dY][Sar]NTF[azaGly]L[Arg(Me)]W-NH2)	20 nM	4.9 nM	
CNC(=N)NCCC[C@H](NC(=O)[C@H](CC(C)C)NC(=O)NNC(=O)[C@H](Cc1cccc(F)c1)NC(=O)[C@@H](NC(=O)[C@H](CC(N)=O)NC(=O)[C@@H](Cc1c[nH]c2ccccc12)NC(=O)[C@@H](Cc1ccc(O)cc1)NC(C)=O)[C@@H](C)O)C(=O)N[C@@H](Cc1c[nH]c2ccccc12)C(N)=O (Ac-[dY][dW]NT[Phe(3-F)][azaGly]L[Arg(Me)]W-NH2)	4.8 nM	1.4 nM	
CNC(=N)NCCC[C@H](NC(=O)[C@H](CC(C)C)NC(=O)NNC(=O)[C@H](Cc1cccc(F)c1)NC(=O)[C@@H](NC(=O)[C@H](CC(N)=O)NC(=O)CNC(=O)[C@@H](Cc1ccc(O)cc1)NC(C)=O)[C@@H](C)O)C(=O)N[C@@H](Cc1c[nH]c2ccccc12)C(N)=O (Ac-[dY]GNT[Phe(3-F)][azaGly]L[Arg(Me)]W-NH2)	7.4 nM	1.1 nM	
CNC(=N)NCCC[C@H](NC(=O)[C@H](CC(C)C)NC(=O)NNC(=O)[C@H](Cc1ccccc1)NC(=O)[C@@H](NC(=O)[C@H](CC(N)=O)NC(=O)[C@H](CCC(=O)O)NC(=O)[C@@H](Cc1ccc(O)cc1)NC(C)=O)[C@@H](C)O)C(=O)N[C@@H](Cc1c[nH]c2ccccc12)C(N)=O	11 nM	2.8 nM	Active
CNC(=N)NCCC[C@H](NC(=O)[C@H](CC(C)C)NC(=O)NNC(=O)[C@H](Cc1ccccc1)NC(=O)[C@@H](NC(=O)[C@H](CC(N)=O)NC(=O)[C@H](C)N(C)C(=O)[C@@H](Cc1ccc(O)cc1)NC(C)=O)[C@@H](C)O)C(=O)N[C@@H](Cc1c[nH]c2ccccc12)C(N)=O (Ac-[dY][NMeA]NTF[azaGly]L[Arg(Me)]W-NH2)	43 nM	4.4 nM	
CNC(=N)NCCC[C@H](NC(=O)[C@H](CC(C)C)NC(=O)NNC(=O)[C@H](Cc1ccc(Cl)cc1)NC(=O)[C@@H](NC(=O)[C@H](CC(N)=O)NC(=O)[C@@H](Cc1c[nH]c2ccccc12)NC(=O)[C@@H](Cc1ccc(O)cc1)NC(C)=O)[C@@H](C)O)C(=O)N[C@@H](Cc1c[nH]c2ccccc12)C(N)=O (Ac-[dY][dW]NT[Phe(4-Cl)][azaGly]L[Arg(Me)]W-NH2)	2.8 nM	0.56 nM	
CNC(=N)NCCC[C@H](NC(=O)[C@H](CC(C)C)NC(=O)NNC(=O)[C@H](Cc1cccc(F)c1)NC(=O)[C@@H](NC(=O)[C@H](CC(N)=O)NC(=O)[C@H](Cc1c[nH]c2ccccc12)NC(=O)[C@@H](Cc1ccc(O)cc1)NC(C)=O)[C@@H](C)O)C(=O)N[C@@H](Cc1c[nH]c2ccccc12)C(N)=O (Ac-[dY]WNT[Phe(3-F)][azaGly]L[Arg(Me)]W-NH2)	1.2 nM	0.073 nM	
CNC(=N)NCCC[C@H](NC(=O)[C@H](CC(C)C)NC(=O)NNC(=O)[C@H](Cc1ccccc1F)NC(=O)[C@@H](NC(=O)[C@H](CC(N)=O)NC(=O)[C@@H](Cc1c[nH]c2ccccc12)NC(=O)[C@@H](Cc1ccc(O)cc1)NC(C)=O)[C@@H](C)O)C(=O)N[C@@H](Cc1c[nH]c2ccccc12)C(N)=O (Ac-[dY][dW]NT[Phe(2-F)][azaGly]L[Arg(Me)]W-NH2)	1.8 nM	0.65 nM	
CNC(=N)NCCC[C@H](NC(=O)[C@H](CC(C)C)NC(=O)NNC(=O)[C@H](Cc1ccc(F)cc1)NC(=O)[C@@H](NC(=O)[C@H](CC(N)=O)NC(=O)[C@@H](Cc1c[nH]c2ccccc12)NC(=O)[C@@H](Cc1ccc(O)cc1)NC(C)=O)[C@@H](C)O)C(=O)N[C@@H](Cc1c[nH]c2ccccc12)C(N)=O	4.7 nM	1.9 nM	Active
CNC(=N)NCCC[C@H](NC(=O)[C@H](CC(C)C)NC(=O)NNC(=O)[C@H](Cc1ccccc1)NC(=O)[C@@H](NC(=O)[C@H](CC(N)=O)NC(=O)CCNC(=O)[C@@H](Cc1ccc(O)cc1)NC(C)=O)[C@@H](C)O)C(=O)N[C@@H](Cc1c[nH]c2ccccc12)C(N)=O (Ac-[dY][βAla]NTF[azaGly]L[Arg(Me)]W-NH2)	11 nM	3.3 nM	

Further lines, with some results ahead:

EC50 [1]	EC50 [2]	Compound	inhibition [3]
16 nM	1.9 nM	CNC(=N)NCCC[C@H](NC(=O)[C@H](CC(C)C)NC(=O)NNC(=O)[C@H](Cc1ccccc1)NC(=O)[C@@H](NC(=O)[C@H](CC(N)=O)NC(=O)[C@@H]1CCN1C(=O)[C@@H](Cc1ccc(O)cc1)NC(C)=O)[C@@H](C)O)C(=O)N[C@@H](Cc1c[nH]c2ccccc12)C(N)=O (Ac-[dY][Aze]NTF[azaGly]L[Arg(Me)]W-NH2)	Active
7 nM	0.49 nM	CNC(=N)NCCC[C@H](NC(=O)[C@H](CC(C)C)NC(=O)NNC(=O)[C@H](Cc1ccccc1)NC(=O)[C@@H](NC(=O)[C@H](CC(N)=O)NC(=O)[C@@H]1Cc2ccccc2CN1C(=O)[C@@H](Cc1ccc(O)cc1)NC(C)=O)[C@@H](C)O)C(=O)N[C@@H](Cc1c[nH]c2ccccc12)C(N)=O	
15 nM	2.3 nM	CNC(=N)NCCC[C@H](NC(=O)[C@H](CC(C)C)NC(=O)NNC(=O)[C@H](Cc1ccccc1)NC(=O)[C@@H](NC(=O)[C@H](CC(N)=O)NC(=O)C1CN(C(=O)[C@@H](Cc2ccc(O)cc2)NC(C)=O)C1)[C@@H](C)O)C(=O)N[C@@H](Cc1c[nH]c2ccccc12)C(N)=O	
16 nM	2.7 nM	CNC(=N)NCCC[C@H](NC(=O)[C@H](CC(C)C)NC(=O)NNC(=O)[C@H](Cc1ccccc1)NC(=O)[C@@H](NC(=O)[C@H](CC(N)=O)NC(=O)[C@@H](C)NC(=O)[C@@H](Cc1ccc(O)cc1)NC(C)=O)[C@@H](C)O)C(=O)N[C@@H](Cc1c[nH]c2ccccc12)C(N)=O	
110 nM	5.8 nM	CNC(=N)NCCC[C@H](NC(=O)[C@H](CC(C)C)NC(=O)NNC(=O)[C@H](Cc1ccccc1)NC(=O)[C@@H](NC(=O)[C@H](CC(N)=O)NC(=O)[C@H]1CCCN1C(=O)[C@@H](Cc1ccc(O)cc1)NC(C)=O)[C@@H](C)O)C(=O)N[C@@H](Cc1c[nH]c2ccccc12)C(N)=O	
45 nM	5.5 nM	CNC(=N)NCCC[C@H](NC(=O)[C@H](CC(C)C)NC(=O)NNC(=O)[C@H](Cc1ccccc1)NC(=O)[C@@H](NC(=O)[C@H](CC(N)=O)NC(=O)[C@H]1CCCN(C(=O)[C@@H](Cc2ccc(O)cc2)NC(C)=O)C1)[C@@H](C)O)C(=O)N[C@@H](Cc1c[nH]c2ccccc12)C(N)=O	
23 nM	2.3 nM	CNC(=N)NCCC[C@H](NC(=O)[C@H](CC(C)C)NC(=O)NNC(=O)[C@H](Cc1ccccc1)NC(=O)[C@@H](NC(=O)[C@H](CC(N)=O)NC(=O)[C@@H]1CSCN1C(=O)[C@@H](Cc1ccc(O)cc1)NC(C)=O)[C@@H](C)O)C(=O)N[C@@H](Cc1c[nH]c2ccccc12)C(N)=O (Ac-[dY][Thz]NTF[azaGly]L[Arg(Me)]W-NH2)	
17 nM	2.8 nM	CNC(=N)NCCC[C@H](NC(=O)[C@H](CC(C)C)NC(=O)NNC(=O)[C@H](Cc1ccccc1)NC(=O)[C@@H](NC(=O)[C@H](CC(N)=O)NC(=O)[C@@H]1CCCCN1C(=O)[C@@H](Cc1ccc(O)cc1)NC(C)=O)[C@@H](C)O)C(=O)N[C@@H](Cc1c[nH]c2ccccc12)C(N)=O (Ac-[dY][Pip]NTF[azaGly]L[Arg(Me)]W-NH2)	
